Data reported in ChEMBL document CHEMBL1157719, “1-Indol-1-yl-propan-2-ones and related heterocyclic compounds as dual inhibitors of cytosolic phospholipase A(2)alpha and fatty acid amide hydrolase” (Bioorg Med Chem, 2010).
Calls of active or inactive are those of the source. The rule behind the calls is not given here.

What was measured:
[1] = molecular target: T1, Fatty-acid amide hydrolase 1 (Rattus norvegicus) (UniProt P97612); assay: Inhibition of FAAH from rat brain microsomes at 10 uM by RP-HPLC
T1 sequence (whole entry): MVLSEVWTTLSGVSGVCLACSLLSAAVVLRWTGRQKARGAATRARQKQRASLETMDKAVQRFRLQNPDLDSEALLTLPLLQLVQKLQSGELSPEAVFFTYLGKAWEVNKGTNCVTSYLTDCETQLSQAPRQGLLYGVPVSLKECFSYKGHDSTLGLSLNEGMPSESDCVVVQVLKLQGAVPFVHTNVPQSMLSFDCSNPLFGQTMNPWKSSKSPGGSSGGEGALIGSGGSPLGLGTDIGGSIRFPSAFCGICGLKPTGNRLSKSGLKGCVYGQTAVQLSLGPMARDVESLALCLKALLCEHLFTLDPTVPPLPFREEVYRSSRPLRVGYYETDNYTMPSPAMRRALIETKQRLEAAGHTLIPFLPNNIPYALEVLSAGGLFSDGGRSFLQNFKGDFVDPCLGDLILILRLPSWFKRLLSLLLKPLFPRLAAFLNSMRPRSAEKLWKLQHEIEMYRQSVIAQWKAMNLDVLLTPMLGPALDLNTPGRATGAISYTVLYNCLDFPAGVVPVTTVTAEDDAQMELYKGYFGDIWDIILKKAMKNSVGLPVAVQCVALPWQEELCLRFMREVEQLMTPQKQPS
Method in brief: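 Rat brain microsomes as FAAH source; substrate N-(2-hydroxyethyl)-4-pyren-1-ylbutanamide 100 μM solubilized with Triton X-100 0.2%. Incubated 45 min, then stopped with acetonitrile/methanol plus internal standard 6-pyren-1-ylhexanoic acid. Released 4-pyren-1-ylbutanoic acid quantified directly by RP-HPLC with fluorescence (ex 340, em 380 nm), with vs without inhibitor. Inhibitor max 10 μM; IC50 means of at least two independent determinations.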

[2] = molecular target: T2, Fatty-acid amide hydrolase 1 (Rattus norvegicus, UniProt P97612); assay: Inhibition of FAAH from rat brain microsomes by RP-HPLC
T2 sequence (P97612 whole entry): T1 sequence (whole entry)

[3] = inhibition of MAGL up to 10 uM
Method in brief: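 MAGL set up like the FAAH assay, using pyrene-labelled substrate 1,3-dihydroxypropan-2-yl 4-pyren-1-ylbutanoate; product measured by RP-HPLC with fluorescence detection; highest test concentration 10 μM.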

[4] = molecular target: T3, Cytosolic phospholipase A2 (Homo sapiens, UniProt P47712); assay: Inhibition of cPLA2 from human platelets by RP-HPLC
T3 sequence (P47712 whole entry): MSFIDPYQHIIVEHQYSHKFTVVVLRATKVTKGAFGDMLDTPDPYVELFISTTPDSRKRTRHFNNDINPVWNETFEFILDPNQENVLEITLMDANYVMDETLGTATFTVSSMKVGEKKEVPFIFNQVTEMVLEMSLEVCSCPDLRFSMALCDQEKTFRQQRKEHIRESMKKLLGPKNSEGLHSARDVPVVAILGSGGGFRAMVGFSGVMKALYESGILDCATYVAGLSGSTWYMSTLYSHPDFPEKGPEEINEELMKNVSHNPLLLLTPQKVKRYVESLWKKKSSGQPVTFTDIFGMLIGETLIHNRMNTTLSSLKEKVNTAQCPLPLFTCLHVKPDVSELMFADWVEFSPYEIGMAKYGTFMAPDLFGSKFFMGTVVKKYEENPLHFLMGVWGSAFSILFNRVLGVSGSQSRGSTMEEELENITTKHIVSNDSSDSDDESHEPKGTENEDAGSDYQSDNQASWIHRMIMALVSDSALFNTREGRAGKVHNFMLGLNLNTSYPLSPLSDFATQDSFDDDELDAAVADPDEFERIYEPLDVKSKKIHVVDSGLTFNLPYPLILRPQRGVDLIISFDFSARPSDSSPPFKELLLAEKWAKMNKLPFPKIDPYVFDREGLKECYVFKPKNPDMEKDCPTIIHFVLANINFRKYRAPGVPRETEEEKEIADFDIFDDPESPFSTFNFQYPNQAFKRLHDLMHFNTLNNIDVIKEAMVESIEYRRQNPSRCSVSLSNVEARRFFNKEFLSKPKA
Method in brief: (§1)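 cPLA2α purified from human platelets; substrate sonicated covesicles of SAPC 200 μM and 1,2-dioleoyl-sn-glycerol 100 μM. Reaction 60 min, stopped with acetonitrile/methanol/0.1 M EDTA-Na2 containing 4-undecyloxybenzoic acid internal standard and NDGA. Arachidonic acid released measured by RP-HPLC, UV 200 nm, after solid-phase extraction, with vs without inhibitor; max 10 μM. IC50 means of at least two independent determinations.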

[5] = molecular target: T4, Cytosolic phospholipase A2 (Homo sapiens) (UniProt P47712); assay: Inhibition of cPLA2 from human platelets at 10 uM by RP-HPLC; method in brief: as §1
T4 sequence (whole entry): T3 sequence (P47712 whole entry)

For `CCCCCCCCc1ccc(OCC(=O)Cn2ncc3ccc(C(=O)O)cc32)cc1`, the inhibition [1] was 23%, the IC50 [2] was over 10000 nM and the inhibition [3] was “inactive”.
Compound `CCCCCCCCc1ccc(OCC(=O)Cn2ccc(C(=O)O)n2)cc1` has an IC50 [4] of 8200 nM, an inhibition [1] of 39% and an IC50 [2] of over 10000 nM. The inhibition [3] was “inactive”.
In the case of `CCCCCCCCc1ccc(OCC(=O)Cn2cc(Cl)c3cc(C(=O)O)ccc32)cc1`, the inhibition [1] is reported as “inactive” and the inhibition [3] is reported as “inactive”.
With `CCCCCCCCc1ccc(OCC(=O)Cn2ccc3cc(C(=O)O)ccc32)cc1` the IC50 [2] was 2800 nM and the inhibition [3] was “inactive”.
Compound `CCCCCCCCc1ccc(OCC(=O)Cn2cnc3ccccc32)cc1` has an IC50 [4] of over 10000 nM, an inhibition [5] of 36% and an IC50 [2] of 1000 nM. For the same compound, the inhibition [3] was “inactive”.
In the case of `CCCCCCCCc1ccc(OCC(=O)Cn2ccc3cc(OC)ccc32)cc1`, the inhibition [5] is reported as “inactive”, the inhibition [1] is reported as 22% and the IC50 [2] is reported as over 10000 nM. The inhibition [3] was “inactive”.
In the case of `CCCCCCCCc1ccc(OCC(=O)Cn2ccc3ccccc32)cc1`, the inhibition [5] is reported as “inactive”, the inhibition [1] is reported as “inactive” and the inhibition [3] is reported as “inactive”.
With `CCCCCCCCc1ccc(OCC(=O)Cn2ccc3cc(C#N)ccc32)cc1` the IC50 [4] was over 10000 nM, the inhibition [1] was 42% and the IC50 [2] was over 10000 nM. For the same compound, the inhibition [3] was “inactive”.
For `CCCCCCCCc1ccc(OCC(=O)Cn2cc(C(C)=O)c3cc(C(=O)O)ccc32)cc1`, the IC50 [4] was 12 nM, the inhibition [1] was “inactive” and the inhibition [3] was “inactive”.
For `CCCCCCCCc1ccc(OCC(=O)Cn2ccc(C(=O)O)c2)cc1`, the IC50 [4] was 5000 nM, the IC50 [2] was 3600 nM and the inhibition [3] was “inactive”.
With `CCCCCCCCc1ccc(OCC(=O)Cn2nnc3cc(C(=O)O)ccc32)cc1` the IC50 [2] was 140 nM and the inhibition [3] was “inactive”.
For `CCCCCCCCc1ccc(OCC(=O)Cn2ccnc2)cc1`, the IC50 [4] was 500 nM, the IC50 [2] was 760 nM and the inhibition [3] was “inactive”.
With `CCCCCCCCc1ccc(OCC(=O)Cn2cnc3ccc(C(=O)O)cc32)cc1` the IC50 [2] was 3100 nM and the inhibition [3] was “inactive”.
For `CCCCCCCCc1ccc(OCC(=O)Cn2cc(C(=O)O)cn2)cc1`, the IC50 [4] was 1800 nM, the IC50 [2] was 110 nM and the inhibition [3] was “inactive”.
With `CCCCCCCCc1ccc(OCC(=O)Cn2nnc3ccccc32)cc1` the IC50 [4] was 2200 nM, the IC50 [2] was 47 nM and the inhibition [3] was “inactive”.
In the case of `CCCCCCCCc1ccc(OCC(=O)Cn2ccc3cc(C(N)=O)ccc32)cc1`, the IC50 [2] is reported as 6400 nM and the inhibition [3] is reported as “inactive”.
With `CCCCCCCCc1ccc(OCC(=O)Cn2ncc3cc(C(=O)O)ccc32)cc1` the IC50 [2] was 160 nM and the inhibition [3] was “inactive”.
With `CCCCCCCCc1ccc(OCC(=O)Cn2nccc2C(=O)O)cc1` the IC50 [4] was over 10000 nM, the inhibition [5] was 21% and the inhibition [1] was “inactive”. For the same compound, the inhibition [3] was “inactive”.
With `NC(=O)c1cccc(-c2cccc(OC(=O)NC3CCCCC3)c2)c1` the inhibition [5] was “inactive”.
`CCCCCCCCc1ccc(OCC(=O)Cn2ccc3c(C(=O)O)cccc32)cc1` gave an IC50 [4] of over 10000 nM, an inhibition [1] of 40% and an IC50 [2] of over 10000 nM. The inhibition [3] was “inactive”.
With `CCCCCCCCc1ccc(OCC(=O)Cn2ccc3cc(C=O)ccc32)cc1` the inhibition [1] was 45%, the IC50 [2] was over 10000 nM and the inhibition [3] was “inactive”.
For `CCCCCCCCc1ccc(OCC(=O)Cn2cc(C(C)(C)C)c3cc(C(=O)O)ccc32)cc1`, the inhibition [1] was “inactive” and the inhibition [3] was “inactive”.
With `CC(C)CN(Cc1ccccc1-c1ccccc1)[C@@H]1C[C@@H](CNC(=O)/C=C/c2ccc(/C=C3\SC(=O)NC3=O)cc2)N(C(=O)c2ccccc2C(=O)c2ccc(F)cc2F)C1` the IC50 [4] was 31 nM and the inhibition [1] was “inactive”.
In the case of `CCCCCCCCc1ccc(OCC(=O)Cn2cccc2)cc1`, the inhibition [5] is reported as “inactive”, the inhibition [1] is reported as “inactive” and the inhibition [3] is reported as “inactive”.
For `CCCCCCCCc1ccc(OCC(=O)Cn2ccc3cc(C(=O)OC)ccc32)cc1`, the IC50 [4] was over 10000 nM, the inhibition [1] was “inactive” and the inhibition [3] was “inactive”.
For `CCCCCCCCCCOc1ccc(OCC(=O)COc2ccc(C(=O)O)cc2)cc1`, the IC50 [2] was 59 nM and the inhibition [3] was “inactive”.
For `CCCCC/C=C\C/C=C\C/C=C\C/C=C\CCCC(=O)C(F)(F)F` [ARACHIDONYL TRIFLUOROMETHYLKETONE], the IC50 [2] was 3700 nM and the inhibition [3] was “inactive”.
For `CCCCCCCCc1ccc(OCC(=O)Cn2cc(C(=O)O)c3cc(C(=O)O)ccc32)cc1`, the inhibition [1] was “inactive” and the inhibition [3] was “inactive”.
For `CCCCCCCCc1ccc(OCC(=O)Cn2ncc3ccccc32)cc1`, the inhibition [5] was “inactive”, the IC50 [2] was 5000 nM and the inhibition [3] was “inactive”.
In the case of `CCCCCCCCc1ccc(OCC(=O)Cn2ccc3cc(C)ccc32)cc1`, the inhibition [5] is reported as “inactive”, the inhibition [1] is reported as “inactive” and the inhibition [3] is reported as “inactive”.
In the case of `CCCCCCCCc1ccc(OCC(=O)Cn2ccc3ccc(C(=O)O)cc32)cc1`, the inhibition [1] is reported as “inactive” and the inhibition [3] is reported as “inactive”.
With `O=C(CCCCCc1ccccc1)c1nc2ncccc2o1` the inhibition [5] was “inactive” and the IC50 [2] was 9 nM.
With `CCCCCCCCc1ccc(OCC(=O)Cn2ccc3cc(Cl)ccc32)cc1` the inhibition [5] was “inactive”, the inhibition [1] was “inactive” and the inhibition [3] was “inactive”.
In the case of `CCCCCCCCc1ccc(OCC(=O)Cn2cncc2C(=O)O)cc1`, the IC50 [4] is reported as over 10000 nM, the inhibition [5] is reported as 18% and the inhibition [1] is reported as “inactive”. For the same compound, the inhibition [3] was “inactive”.
In the case of `CCCCCCCCc1ccc(OCC(=O)Cn2nnc3ccc(C(=O)O)cc32)cc1`, the IC50 [2] is reported as 200 nM and the inhibition [3] is reported as “inactive”.
In the case of `CCCCCCCCc1ccc(OCC(=O)Cn2cnc(C(=O)O)c2)cc1`, the IC50 [4] is reported as 5300 nM, the IC50 [2] is reported as 1900 nM and the inhibition [3] is reported as “inactive”.
With `CCCCCCCCc1ccc(OCC(=O)Cn2cnc3cc(C(=O)O)ccc32)cc1` the IC50 [2] was 610 nM and the inhibition [3] was “inactive”.
With `CCCCCCCCc1ccc(OCC(=O)Cn2cc(C=O)c3cc(C(=O)O)ccc32)cc1` the inhibition [1] was “inactive” and the inhibition [3] was “inactive”.
With `CCCCCCCCc1ccc(OCC(=O)Cn2cccc2C(=O)O)cc1` the inhibition [5] was “inactive”, the inhibition [1] was “inactive” and the inhibition [3] was “inactive”.
In the case of `CCCCCCCCc1ccc(OCC(=O)Cn2cc(C(=O)O)c3ccccc32)cc1`, the IC50 [4] is reported as over 10000 nM, the inhibition [1] is reported as “inactive” and the inhibition [3] is reported as “inactive”.
With `CCCCCCCCc1ccc(OCC(=O)Cn2c(C(=O)O)cc3ccccc32)cc1` the inhibition [5] was “inactive”, the inhibition [1] was “inactive” and the inhibition [3] was “inactive”.
With `CCCCCCCCc1ccc(OCC(=O)Cn2cc(C#N)c3cc(C(=O)O)ccc32)cc1` the inhibition [1] was “inactive” and the inhibition [3] was “inactive”.
For `CCCCCCCCc1ccc(OCC(=O)Cn2cc(C(=O)OC)c3cc(C(=O)O)ccc32)cc1`, the inhibition [1] was “inactive” and the inhibition [3] was “inactive”.
`CCCCCCCCc1ccc(OCC(=O)Cn2cccn2)cc1` gave an IC50 [4] of over 10000 nM, an inhibition [5] of 43% and an IC50 [2] of 2000 nM. For the same compound, the inhibition [3] was “inactive”.
